Measurements as given in the RNAGym collection of RNA variant scans (doi:10.1126/science.aae0568).
Fewer inactive variants are shown than the library holds.

B1: tRNA (parent)
chain: GUUCCGUUGGCGUAAUGGUAACGCGUCUCCCUCCUAAGGAGAAGACUGCGGGUUCGAGUCCCGUACGGAACG

Variants of: B1
Assay: yeast fitness relative to wild type (ratio to wild type); higher = fitter; tRNA-Arg(CCU), competitive growth, 37 C, YPD
Method in brief: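 The tRNA-Arg(CCU) gene variants were made by chemical synthesis with a 3% per-site mutation rate at 69 sites and inserted at the native genomic locus of Saccharomyces cerevisiae. After pooling, the strains were competed in YPD at 37°C for 24 hours in six parallel replicates. Gene amplicons from the start population and each end population were read by 100-nucleotide paired-end sequencing, and Darwinian fitness relative to wild type was taken from genotype frequency changes. Genotypes needed ≥ 100 starting reads, and estimates < 0.5 were set to 0.5.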

Variant	yeast fitness
GUUCCGUUGGCGUAAUGGUAACGCGUCUCCCUCAUAAGGAGUAGACUGCGGGUUCGAGUCCCGUACGCAACG [C34A A42U G68C]	≤ 0.5
GUUCCGUUGGCGUAAUGGUAACGCGUCUCCCUCAUAUGGAGAAGACUGCGGGUUCGAGUCCCCUACGGAACG [C34A A37U G63C]	≤ 0.5
GUUCCGUUGGCGUAAUGGUAACGCGUCUCCCUUCUAAGGAGAAGACUGCCGGUUCGAGUCCCGUACGGAUCG [C33U G50C A70U]	≤ 0.5
GUUCCGUUGGCGUAAUGGUAACGCGUCUCCCUCAUAAGGAGAAGAUAGCGGGUUCGAGUCCCGUACGGAACG [C34A C46U U47A]	≤ 0.5
GUUCCGUUGGCGUAAUGGUAACGCGUCUCCCUUCUAAGGAGAAGACUGCCGGUUCGCGUCCCGUACGGAACG [C33U G50C A57C]	0.623
GUUCCGUUGGCGUAAUGGUAACGCGUCUCCCUCAUAUGGAGAAGACUGCGGGUUCGAGUCCCGUACGGAACG [C34A A37U]	0.741
GUUCCGUUGGCGUAAUGGUAACGCGUCUCCCUUCUAAGGAGAAGACUGCGGGUUCGAGUCCCGUACAGAACG [C33U G67A]	0.776
GUUCCGUUGGCGUAAUGGUAACGCGUCUCCCUUCUAAGGAGAAGACUGCGGGUUCGAGUCCCGUACCGAACG [C33U G67C]	0.839
GUUCCGUUGGCGUAAUGGUAACGCGUCUCCCUUCUAAGGAGAAGACUGCGGGUUCGACUCCCGUACGGAACG [C33U G58C]	0.635
GUUCCGUUGGCGUAAUGGUAACGCGUCUCCCUCAUAGGGAGAAGACUGCGGGUUCGUGUCCCGUACGGAACG [C34A A37G A57U]	0.616
GUUCCGUUGGCGUAAUGGUAACGCGUCUCCCUCAUAUGGAGAAGACUGCGGGUUCGAGUCCCGUACGGCACG [C34A A37U A69C]	≤ 0.5
GUUCCGUUGGCGUAAUGGUAACGCGUCUCCCUUCUAAGGAGAAGACUGCGGGUUCGAGUCCCGUACGAAACG [C33U G68A]	0.679
GUUCCGUUGGCGUAAUGGUAACGCGUCUCCCUUCUAAGGAGAAGACUGCAGGUUCGAGUCCCGUACGGAACG [C33U G50A]	0.626
GUUCCGUUGGCGUAAUGGUAACGCGUCUCCCUCAUAAGGAGUCGACUGCGGGUUCGAGUCCCGUACGGAACG [C34A A42U A43C]	0.629
GUUCCGUUGGCGUAAUGGUAACGCGUCUCCCUUCUAAGGAGAAGACUGCGGGUUCGAGACCCGUACGGAACG [C33U U59A]	0.67
GUUCCGUUGGCGUAAUGGUAACGCGUCUCCCUCAUUAGGAGAAGACUGCGGAUUCGAGUACCGUACGGAACG [C34A A36U G52A C60A]	≤ 0.5
GUUCCGUUGGCGUAAUGGUAACGCGUCUCCCUCAUAAGGGGAAGACUGCGGGUUCGAGUCCCGUAUGGAACG [C34A A40G C66U]	≤ 0.5
GUUCCGUUGGCGUAAUGGUAACGCGUCUCCCUUCCAAGGAGAAGACUGCGGGUUCGAGUCUCGUACGGAACG [C33U U35C C61U]	0.555
GUUCCGUUGGCGUAAUGGUAACGCGUCUCCCUUCUAAGGAGAAGACUGCGAGUUCGUGUCCCGUACGGAACG [C33U G51A A57U]	≤ 0.5

Variant	yeast fitness
GUUCCGUUGGCGUAAUGGUAACGCGUCUCCCUCAUGAGGAGAAGACUGCGGGUUCGAGUCCCGUCCGCAACG [C34A A36G A65C G68C]	≤ 0.5
GUUCCGUUGGCGUAAUGGUAACGCGUCUCCCUCAUAAGGAGAAGAUAGCGGGUUCGAGGCCCGUACGGAACG [C34A C46U U47A U59G]	≤ 0.5
GUUCCGUUGGCGUAAUGGUAACGCGUCUCCCUUCUAAGGAGAAGACUGCGCGUUCGAGUCCCGUACGGAACG [C33U G51C]	≤ 0.5
GUUCCGUUGGCGUAAUGGUAACGCGUCUCCCUUCUAAGGAGAAGACUGCGGCUUCCAGUCCCGUACGGAACG [C33U G52C G56C]	≤ 0.5
GUUCCGUUGGCGUAAUGGUAACGCGUCUCCCUCAUGAGGAGAAGACCGCGGGUUCGAGUCCCGUACGGAACG [C34A A36G U47C]	≤ 0.5
GUUCCGUUGGCGUAAUGGUAACGCGUCUCCCUCAUAUGGAGAAGACUGCGGAUUCGAGUCCCGUACGGAACG [C34A A37U G52A]	≤ 0.5
GUUCCGUUGGCGUAAUGGUAACGCGUCUCCCUCAUAAGGAGAAGCCUGCGGGUUCGAGUCCCGUACGAAACG [C34A A45C G68A]	0.614
GUUCCGUUGGCGUAAUGGUAACGCGUCUCCCUUCUAAGGAGAAGACCGCGGGUUCGGGUCCCGUACGGAACG [C33U U47C A57G]	≤ 0.5
GUUCCGUUGGCGUAAUGGUAACGCGUCUCCCUCAUAAGGGGAAGACAGCGGGUUCGAGUCCCGUAGGGCCCG [C34A A40G U47A C66G A69C A70C]	0.693
GUUCCGUUGGCGUAAUGGUAACGCGUCUCCCUCAUAAGGAGCAGUCUGCGGGUUCGAGUCCCGUUCGGAACG [C34A A42C A45U A65U]	≤ 0.5
GUUCCGUUGGCGUAAUGGUAACGCGUCUCCCUCAUCAGGAGAAGAAUGCGGGUUCGAGUCCCGUACGGAACG [C34A A36C C46A]	≤ 0.5
GUUCCGUUGGCGUAAUGGUAACGCGUCUCCCUUCUAAGGAGAAGACUGCGGGUUCAAGUCCCGUACGGAACG [C33U G56A]	0.682
GUUCCGUUGGCGUAAUGGUAACGCGUCUCCCUUCUAAGGAGAAGACUGCGGGUUCGAUUCACGUACGGAACG [C33U G58U C61A]	≤ 0.5
GUUCCGUUGGCGUAAUGGUAACGCGUCUCCCUUCUAAGGAGAAGACUGCGGGUUCGAGUCCCCUACGGAACG [C33U G63C]	0.545
GUUCCGUUGGCGUAAUGGUAACGCGUCUCCCUUCUAAGGAGAAGACUGCGGGUUCGAGUCCCAUACGGAACG [C33U G63A]	0.614
GUUCCGUUGGCGUAAUGGUAACGCGUCUCCCUUCUAAGGAGAAGACCACGGGUUCGAAUCCCGUACGGAACG [C33U U47C G48A G58A]	0.506
GUUCCGUUGGCGUAAUGGUAACGCGUCUCCCUCAUAAGGAGAAGACUGAGCGUUCGAGUCCCGUACGGAACG [C34A C49A G51C]	0.591
GUUCCGUUGGCGUAAUGGUAACGCGUCUCCCUCAUAAGGAGAAGACUGAGGGUUCGAGUCCCUUACAGAACG [C34A C49A G63U G67A]	≤ 0.5
GUUCCGUUGGCGUAAUGGUAACGCGUCUCCCUCAUAAGGAGAAGACUGCGGGUUCGAGUCCCGUACGGAACG [C34A]	0.71
